# The list is not random: actives were taken first. Their share in the collection is about 0.77%.
# S1P4 antagonist – S1P4 receptor antagonists, primary screen, cell-based. Sphingosine 1-phosphate receptor 4 (Homo sapiens), O95977. S1P4-expressing cells, antagonist mode, reporter read-out. inhibition, % at 4.98 µM. 220,000 compounds, 0.26% hits; in the data active means inhibition above about 29%;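 further: 0% = wells stimulated with agonist and 100% = vehicle wells without agonist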
# Biofilm kill mix – clotrimazole potentiators killing C. albicans biofilm, primary screen, 4-compound mixtures | inhibition, % at 7.6 µM | AID 1242, 2008 | 120,000 compounds, 0.02% hits | C. albicans biofilm persisters + clotrimazole, fluorescence viability; primary screen in compound mixtures of four per well;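 further: compounds exposed to preformed 24 h biofilms for 48 h; 0% = untreated biofilm control and 100% = clotrimazole plus chlorhexidine kill blank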
#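 Incubation: 24 h biofilm formation, then 48 h compound exposure, 37 °C | Material: C. albicans biofilms | Buffer or medium: RPMI/MOPS medium, pH 7.0 | Measured by: 2-h Alamar Blue fluorescence, 535/590 nm excitation/emission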
# Pf gametocyte – late stage P. falciparum gametocyte viability inhibitors, primary screen, ATP luminescence, HTS; inhibition, % at 10.9 µM; P. falciparum stage V gametocytes, 24 h; 150,000 compounds, 0.065% hits;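 active means inhibition above the mean plus 3 SD of compounds within the control limits, set per campaign, cut at about 38% in these data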;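 further: 0% = DMSO wells and 100% = medium only without gametocytes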
# S1P4 ag – S1P4 receptor agonists, primary screen, cell-based; S1P4-expressing cell line, agonist reporter assay; activation, % at 4.98 µM; Sphingosine 1-phosphate receptor 4 (Homo sapiens), O95977; 220,000 compounds, 0.35% hits; in the data active means activation above about 11%;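 further: 0% = DMSO vehicle and 100% = reference agonist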
# S1P3 antag – S1P3 receptor antagonists, primary screen, cell-based; Sphingosine 1-phosphate receptor 3 (Homo sapiens), Q99500; CHO S1P3 NFAT-BLA reporter, FRET fluorescence, antagonist mode; inhibition, % at 4.98 µM; 170,000 compounds, 0.27% hits; AID 485, 2006;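 active means inhibition above the plate cutoff, the mean inhibition of test wells on that plate plus 3 SD, cut at about 28% in these data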;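 further: cells challenged with S1P at its EC80 of 0.8 µM; blue over green emission ratio from cleaved BLA substrate after 4 h stimulation; 0% = S1P-stimulated wells and 100% = unstimulated DMSO-only wells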
# Target sequence (Q99500 whole entry, looked up): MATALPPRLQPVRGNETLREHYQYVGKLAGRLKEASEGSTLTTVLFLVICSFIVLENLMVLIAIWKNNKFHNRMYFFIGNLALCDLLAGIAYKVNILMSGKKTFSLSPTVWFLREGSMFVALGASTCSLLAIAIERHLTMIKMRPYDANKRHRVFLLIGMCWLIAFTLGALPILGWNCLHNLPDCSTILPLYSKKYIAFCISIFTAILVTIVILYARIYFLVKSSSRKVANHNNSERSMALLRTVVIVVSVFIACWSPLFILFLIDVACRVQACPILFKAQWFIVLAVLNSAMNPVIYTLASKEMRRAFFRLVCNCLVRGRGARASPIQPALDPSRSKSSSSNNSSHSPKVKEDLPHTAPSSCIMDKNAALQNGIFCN
# S1P4 antag cf – S1P4 receptor antagonists, human, confirmation, cell-based; shares compounds with S1P4 antagonist; S1P4-expressing cell line, antagonist mode, reporter read-out; inhibition, % at 4.98 µM; 520 compounds, 71% hits; AID 1524, 2009; in the data active means inhibition above about 30%
# S1P1 antagonist – S1P1 receptor antagonists, human, counter-screen for S1P4 antagonist project, cell-based. cell-based S1P1 antagonist counterscreen, inhibition. inhibition, % at 4.98 µM. shares compounds with S1P4 antagonist. AID 1564, 2009. 520 compounds, 37% hits; in the data active means inhibition above about 40%;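 further: receptor stimulated with S1P near its EC80; 0% = agonist stimulated wells and 100% = vehicle only wells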
# Starred values were filed as active, the others as inactive; · = not tested or not shown.
SMILES,S1P4 antagonist,Biofilm kill mix,Pf gametocyte,S1P4 ag,S1P3 antag,S1P4 antag cf,S1P1 antagonist
CCCC1CC(C(=O)Nc2ccccc2)C(=O)O1 (stereo not given),·,·,4,·,·,·,·
CC1(C)CC(=O)C/C(=N/NC(=O)c2ccc(-c3ccccc3)cc2)C1,1,2,-13,1,-3,·,·
O=C(Nc1ccc(S(=O)(=O)N2CCOCC2)cc1)c1ccc([N+](=O)[O-])o1,68*,24,-19,1,3,85*,36
O=C(Cn1nnc2ccccc2c1=O)N1CCOCC1,1,2,-7,1,-18,·,·
COc1ccc(NC(=O)C(Sc2nnc(-c3ccncc3)n2-c2ccccc2C)c2ccccc2)cc1Cl (stereo not given),-8,-4,-14,-1,-16,·,·
O=C(COC(=O)c1cccnc1Nc1cccc(C(F)(F)F)c1)NC1CCS(=O)(=O)C1 (stereo not given),-9,3,8,4,-19,·,·
CCN1C(=O)C2(C(C(=O)c3cc4ccccc4o3)=C(O)C(=O)N2CCCN(C)C)c2ccccc21 (stereo not given),0,24,·,0,0,·,·
CCOc1cc(CNCCc2ccc(S(N)(=O)=O)cc2)ccc1OCc1ccc(Cl)cc1,37*,·,4,-6,·,40*,28
Cc1ccc(CN2CCN(C(=O)CC(C)C)CC2)cc1,·,·,-31,·,·,·,·
Cc1nn(-c2ccc(Cl)cc2)c(NC(=O)C(C)C)c(-c2ccccc2)c1=O,16,25,-6,-4,-9,·,·
N#C/C(=C\c1cccc(O)c1)c1nc2ccccc2o1,32*,34,15,1,11,1,7
Cc1ccc(-c2csc(NC(=O)C3CCN(S(=O)(=O)c4cccs4)CC3)n2)cc1,59*,-6,29,-1,2,5,14
O=C(CC(SCc1ccco1)c1ccc(O)cc1)c1cccs1 (stereo not given),21,·,30,-1,-2,·,·
CC(Cc1ccccc1)C(=O)N1CCN(C)CC1 (stereo not given),7,13,1,0,-12,·,·
COC(=O)Nc1sc(C(=O)N(C)C)c(C)c1C(=O)OC,-9,·,·,1,·,·,·
CC(=O)OCC1(C)CN(c2ccccc2)N(C(C)=O)C1=O (stereo not given),8,10,1,-1,-12,·,·
CCc1c(C)nc(N2CCN(c3ccccc3F)CC2)[nH]c1=O,·,·,19,·,·,·,·
O=C(Cn1ncc(Cl)c(Cl)c1=O)N1CCN(Cc2ccccc2)CC1,71*,17,·,-2,-14,118*,61*
CC1=NNC(=O)/C1=C\c1cn(-c2ccccc2)nc1-c1ccc(F)cc1,30*,9,·,-1,-2,110*,18
CNC(=S)N1CCc2cc(OC)c(OC)cc2C1COc1ccc(OC)cc1 (stereo not given),-27,-2,1,0,1,·,·
CCCn1c(=O)c(-c2nc3ccccc3[nH]2)c(O)c2ccccc21,-20,12,19,1,-5,·,·
O=C(O)c1nn(CCSc2ccccc2F)c(=O)c2ccccc12,-12,8,7,0,-14,·,·
COC(=O)C(NNc1ccccc1C)(NC(=O)c1ccc(F)cc1)C(F)(F)F (stereo not given),-25,·,·,1,·,·,·
CC(C)OP(=O)(OC(C)C)/C(C=O)=N\Nc1ccc([N+](=O)[O-])cc1,-5,5,-2,0,2,·,·
Cc1ccc(NC(=O)CN(C)C2CCCCC2)cc1Br,32*,14,-3,0,16,19,39
SMILES,S1P4 antagonist,Biofilm kill mix,Pf gametocyte,S1P4 ag,S1P3 antag,S1P4 antag cf,S1P1 antagonist
O=C(Cn1ncc(Cl)c(Cl)c1=O)N1CCOCC1,44*,2,4,-4,-5,60*,27
COc1ccc(N/N=C(\C=N\O)C(=O)c2ccc(OC)cc2)cc1,7,·,9,0,·,·,·
CC1CCCC(C)N1C(=O)CSc1nnnn1-c1cccc2c1CCCC2 (stereo not given),14,·,·,0,·,·,·
N#Cc1cc(Oc2cccc3cccnc23)c(-n2nnc3ccccc32)cc1C#N,34*,·,·,7,·,12,-20
COC(=O)N/N=C\C=C\c1ccc2c(c1)OCO2,55*,·,·,-1,·,-19,-14
CC(/C=C(\NC(=O)c1ccccc1)C(=O)N=Nc1c(O)[nH]c2ccc(C)cc12)=C\c1ccccc1,35*,·,·,-4,·,18,22
Nc1ncnc2c1ncn2C1OC(CO)C(O)C1O (stereo not given),39*,31,0,-2,-18,67*,41*
COc1cc(NC(=O)c2cc(CC(C)C)on2)c(OC)cc1Cl,33*,·,·,1,-6,23,12
Cc1cc2c(c(N3CCOCC3)n1)C(=O)OC2,35*,·,·,0,·,-3,-1
Cc1ccc(NN2C(=O)C=C(c3ccccc3)C2=O)cc1,37*,24,13,0,15,57*,36
O=C(Cn1ncc(Cl)c(Cl)c1=O)N1CCc2ccccc21,79*,9,-3,-5,-16,118*,94*
CCOC(=O)C1(Cc2ccccc2)CCN(Cc2cn(CC(=O)OC)c3ccccc23)CC1,30*,1,14,1,0,5,16
COc1ccc(-c2cc(C#N)nc(Cl)n2)cc1,57*,5,-14,-2,-7,97*,28
Cc1ccc(-c2nc(CS(=O)CC(=O)NC3CCC(C)CC3)c(C)o2)cc1 (stereo not given),78*,·,·,1,19,12,34
C/C(=C\c1ccccc1)C(=O)Nc1ccc(S(=O)(=O)Nc2ncccn2)cc1,-4,4,-27,0,2,·,·
Cc1nnc(N/N=C/c2c(Cl)cccc2Cl)n1N,30*,3,·,0,-19,7,-20
Oc1c(C(c2cccs2)N2CCN(c3ccccc3)CC2)ccc2cccnc12 (stereo not given),-9,·,·,2,·,·,·
CCN1/C(=C2\SC(=S)N(Cc3ccccc3)C2=O)Sc2ccccc21,6,7,-27,1,-4,·,·
O=[N+]([O-])c1ccc(N/N=C/c2c[nH]c3ccccc23)cc1,37*,·,·,-3,·,50*,78*
CC1=NN(C(=O)c2ccc(Cn3nc(C)cc3C)o2)C(O)(C(F)(F)F)C1 (stereo not given),2,·,-14,-4,·,·,·

# Screening results (PubChem BioAssay)
